Results from different studies.
Target: Tyrosine-protein kinase Fes/Fps (FES, Homo sapiens, UniProt P07332)

Cn1cc(-c2cccc(N3CCc4c(sc5c4CC(C)(C)C5)C3=O)c2CO)cc(Nc2ccncn2)c1=O  inhibition (enzyme activity; inhibitor; 1 µM): 4%
CC(C)(C)c1cc(C=C(C#N)C#N)cc(Br)c1O  remaining activity (enzyme activity; inhibitor; 0.5 µM): 105%
C#Cc1n[nH]c2c(-c3cn([C@@H](C)c4ccccc4)c(=O)[nH]c3=O)cc(F)cc12  inhibition (enzyme activity; inhibitor; 0.1 µM): 7.4%
Nc1ncc(-c2nc(N3CCOCC3)nc(N3CCOCC3)n2)c(C(F)F)n1  remaining binding (binding; competition with immobilised ligand; 10 µM): 91%
c1ccc(C(NCCNC(c2ccccc2)c2ccccc2)c2ccccc2)cc1  inhibition (enzyme activity; inhibitor; 10 µM): -2%
Cn1cc(-c2cc(F)cc(N3CCn4c(cc5c4CCCC5)C3=O)c2CO)cc(Nc2ccc(N3CCN(C4COC4)CC3)cn2)c1=O  inhibition (enzyme activity; inhibitor; 0.1 µM): 9%
Cc1nn(C)cc1-c1nc2c(N3CCN(Cc4ccc(Cl)cc4)CC3)c(Cl)cnc2[nH]1  remaining binding (binding; competition with immobilised ligand; 1 µM): 100%
Cn1cncc1[C@@](O)(COc1ccc(C#N)cc1-c1ccc(OC(F)(F)F)cc1)c1ccc(C#N)cc1  remaining binding (cell-free assay; competition with immobilised ligand; 1 µM): 100%
COc1ncccc1-c1cnn2ccc(N3CCN(C(=O)OC(C)C)CC3)nc12  remaining binding (binding; competition with immobilised ligand; 1 µM): 100%
C[C@H](C(=O)N[C@H]1COc2ccccc2[C@@H]1S(C)(=O)=O)c1ccc(F)cc1  inhibition (enzyme activity; inhibitor; 10 µM): -14%
O=c1[nH]c2ccccc2n1C1CCN(Cc2ccc(-c3[nH]c4cc5ncnc5cc4nc3-c3ccccc3)cc2)CC1  remaining signal (cell-free assay; 0.5 µM): 101%
C#Cc1n[nH]c2c(-c3cn(C(C)c4ccccn4)c(=O)[nH]c3=O)cc(F)cc12 (stereo not drawn)  inhibition (enzyme activity; inhibitor; 1 µM): 5.3%
